Activity calls are given as the source filed them.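 How the source made its calls, unless noted: active means inhibition at or above 50% relative to wild type and mutant plate controls; inactive means inhibition below 50%.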
Assays:
[1] = inhibitors of TNFa-induced NFkB p65 translocation, primary screen, imaging, HUVEC, MLSMR starter and 10KST1 sets (AID 438;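 active means inhibition above 20% together with a positive visual image hit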;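 further: compound added about 3h40 before a 20 min TNFalpha stimulation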;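 on inhibition: signal is the nuclear over cytoplasmic p65 intensity ratio per well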); conditions: HUVEC TNFa-induced p65 nuclear translocation; cell count: measured here: nuclei count (cytotoxicity indicator), at 2.08 µM; inhibition: at 2 µM, stronger effect = higher value, 0% TNFa-plus-vehicle, 100% no-TNFa wells
[2] = endothelial E-selectin expression blockers – imaging, HUVEC, immunofluorescence, MLSMR starter and 10KST1 sets, primary screen (AID 487;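 active means visually confirmed hit in the image check and inhibition above 20%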;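 on inhibition: signal is fraction of cell area covered by stained E-selectin grains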;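 on nuclei count: 100% = median nuclei count of all wells on the same plate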); conditions: HUVEC TNFalpha-induced E-selectin immunofluorescence imaging, at 2 µM; inhibition: stronger effect = higher value; nuclei count: measured here: cell number, toxicity
[3] = Primary imaging screen for DUSP6 inhibitors that restore phospho-Erk in transfected HeLa cells, chemical complementation (AID 609;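 active means compounds giving at least 50% inhibition in the cell-based MKP-3 phosphatase rescue imaging test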;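 on inhibition: phospho-Erk level distribution per well compared with pooled transfected vehicle control wells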); conditions: HeLa MKP-3 transfected, phospho-Erk imaging KS statistic, at 10 µM, cells stimulated with TPA for 15 min
[4] = molecular target: Dual specificity protein phosphatase 6 (Homo sapiens) (UniProt Q16828); experiment: as above; conditions: HeLa MKP-3 transfected, phospho-Erk imaging KS statistic; at 10 µM; stronger effect = higher value; cells stimulated with TPA for 15 min
Sequence of Dual specificity protein phosphatase 6 (Homo sapiens) (Q16828 whole entry, looked up): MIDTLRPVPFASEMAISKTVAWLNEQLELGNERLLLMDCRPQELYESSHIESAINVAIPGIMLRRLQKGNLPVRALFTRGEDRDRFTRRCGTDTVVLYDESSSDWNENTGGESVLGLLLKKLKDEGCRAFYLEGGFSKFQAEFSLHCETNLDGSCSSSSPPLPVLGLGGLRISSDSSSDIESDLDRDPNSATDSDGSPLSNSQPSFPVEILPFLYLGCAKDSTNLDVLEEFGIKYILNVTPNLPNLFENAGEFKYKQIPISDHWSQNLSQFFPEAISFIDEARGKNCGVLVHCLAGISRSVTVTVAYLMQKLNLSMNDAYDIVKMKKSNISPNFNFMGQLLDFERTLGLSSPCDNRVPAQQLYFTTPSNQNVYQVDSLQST

[5] = molecular target: Voltage-gated potassium channel subunit beta-2 (Rattus norvegicus) (UniProt P62483); experiment: inhibitors of rat Kvbeta2 reductase activity – biochemical, NADPH fluorescence, primary screen (AID 622;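 active means fluorescence slope higher than the sample average by over 3 SD, cut at about -0.22 in these data, passing the limit was not always enough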;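 further: slope of raw intensity against log time taken from 70 to 1610 s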); conditions: recombinant KvBeta, 4-cyanobenzaldehyde reduction, at 10 µM, stronger effect = higher value
Sequence of Voltage-gated potassium channel subunit beta-2 (Rattus norvegicus) (P62483 whole entry, looked up): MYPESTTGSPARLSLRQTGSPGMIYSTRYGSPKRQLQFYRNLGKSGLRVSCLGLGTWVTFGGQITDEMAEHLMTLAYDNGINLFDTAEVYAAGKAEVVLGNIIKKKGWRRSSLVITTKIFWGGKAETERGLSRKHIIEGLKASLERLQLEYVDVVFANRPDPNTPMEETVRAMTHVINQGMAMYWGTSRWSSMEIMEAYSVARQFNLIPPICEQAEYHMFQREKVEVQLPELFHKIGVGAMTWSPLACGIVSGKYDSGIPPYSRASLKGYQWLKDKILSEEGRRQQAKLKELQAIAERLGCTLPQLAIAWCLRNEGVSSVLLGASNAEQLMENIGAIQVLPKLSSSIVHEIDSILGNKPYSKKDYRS

[6] = molecular target: Voltage-gated potassium channel subunit beta-2 (Rattus norvegicus) (UniProt P62483); experiment: enhancers of rat Kvbeta2 NADPH turnover – biochemical, NADPH fluorescence, primary screen (AID 623;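 active means NADPH fluorescence slope more negative than the mean of all samples by about 3 SD, 99.7% confidence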;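 further: fluorescence intensity change per second fitted from 20 to 320 s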); conditions: Recombinant KvBeta, NADPH fluorescence decrease slope, 10 min; at 10 µM; stronger effect = lower value
[7] = molecular target: Muscarinic acetylcholine receptor M4 (Homo sapiens) (UniProt P08173); experiment: M4-linked GIRK flux change, two-sided – cell-based, HEK293 M4/GIRK, thallium flux, BTC-AM, M4 allosteric agonist project, primary screen (AID 625;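 active means fluorescence slope after compound addition differing from the mean of all tested samples at 99.7% confidence, mostly higher but some lower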;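 further: thallium influx through GIRK channels coupled to M4 in HEK293 cells with BTC-AM dye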); conditions: at 10 µM, actives lie on both sides
Sequence of Muscarinic acetylcholine receptor M4 (Homo sapiens) (P08173 whole entry, looked up): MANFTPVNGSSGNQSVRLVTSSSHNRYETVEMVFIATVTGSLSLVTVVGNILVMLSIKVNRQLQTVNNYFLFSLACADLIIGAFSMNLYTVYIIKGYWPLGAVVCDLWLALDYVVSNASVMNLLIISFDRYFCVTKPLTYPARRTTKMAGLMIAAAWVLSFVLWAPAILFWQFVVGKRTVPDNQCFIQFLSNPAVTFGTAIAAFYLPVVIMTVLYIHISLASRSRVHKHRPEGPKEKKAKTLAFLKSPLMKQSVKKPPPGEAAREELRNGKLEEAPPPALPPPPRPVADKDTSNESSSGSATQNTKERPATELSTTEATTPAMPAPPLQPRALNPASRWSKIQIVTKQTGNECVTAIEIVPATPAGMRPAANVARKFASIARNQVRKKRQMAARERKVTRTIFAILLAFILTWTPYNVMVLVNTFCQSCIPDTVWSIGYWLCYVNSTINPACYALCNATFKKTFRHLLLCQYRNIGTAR
Summary of the method: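 Material – HEK293 cells with M4 receptor and GIRK channels · Buffer or medium – pH 7.3 thallium assay buffer · Doses – one dose, 10 µM final · Timing – cells overnight at 37 °C, BTC-AM loading 1 h, reads 2 min total · Measured by – kinetic fluorescence with BTC-AM dye · Controls – carbachol and DMSO controls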

[8] = inhibitors of larval lipid processing in zebrafish, primary screen, whole organism, PED6 fluorescence, gall bladder and intestine (AID 686;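 active means a full or partial loss of lipid-probe fluorescence in the fish gall bladder, intestine or both, judged by eye; inactive means no fluorescence loss, or compound toxic to the fish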;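 further: larvae 5 to 7 days old with five fish per well; signal comes from phospholipase A2 cleavage of quenched PED6 carried via bile; overnight exposure to compound and PED6 before scoring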); conditions: Zebrafish larvae PED6 lipid processing, fluorescence scoring; screened at 20 µM (by protocol)
Summary of the method: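 system = live zebrafish larvae aged 5-7 days, whole organism | probe or stimulus = ingested quenched lipid PED6 at 100 nM | doses = 20 µM single dose | timing = overnight exposure | detection = fluorescence microscopy with visual scoring of gall bladder and intestine | read-out = visual per-well fluorescence inhibition score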

[9] = loss of swimming-algae plug formation – whole organism, Chlamydomonas reinhardtii, WT vs cilia-less mutant, absorbance, 96-well, primary screen (AID 463189); conditions: Chlamydomonas reinhardtii gravitaxis, OD600 absorbance, 2 days; at 10 µM; stronger effect = higher value;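 further: 0% = wild type cc124 cells in DMSO and 100% = ciliumless bld1 mutant cells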
[10] = measured here: cell density z-score
[11] = measured here: nuclear c-Myc green intensity z-score
[12] = measured here: nuclear pErk red intensity z-score, stronger effect = higher value

Row | SMILES | cell count [1] | inhibition [1] | inhibition [2] | nuclei count [2] [%] | z-score [3, 10] | z-score [3, 11] | z-score [3, 12] | inhibition [4] | fluorescence slope [5] | NADPH fluorescence slope [6] | fluorescence slope [7] | outcome [8] | inhibition [9]
1 | O=c1c(-c2ccc(Cl)cc2)[n+]([O-])c2ccccc2n1O | 517 | -16.1% (inactive) | -12.5% (inactive) | 170 | 0.0473 | 0.796 | 0.573 | 15.9% (inactive) | -0.31 (inactive) | -3.9e-05 (inactive) | 0.0132 (active) | inactive | 33.5% (inactive)
2 | O=C(NCc1ccccc1)C1C(=O)N(Cc2ccccc2)C(=O)C1C1(O)CCCC1 (configuration not stated) | 653 | -2.4% (inactive) | -17.9% (inactive) | 108 | -0.94 | 0.675 | 0.754 | -13.3% (inactive) | -0.508 (inactive) | -2.1e-05 (inactive) | 0.00572 (inactive) | inactive | -5.5% (inactive)
3 | COC(=O)/C(C#N)=C1/SC=C(C)N1c1ccccc1 | 611 | 4.9% (inactive) | -42.5% (inactive) | 115 | -0.0327 | -1.23 | -0.208 | -13.3% (inactive) | -0.46 (inactive) | -5.6e-05 (inactive) | 0.00543 (inactive) | inactive | -8.28% (inactive)
4 | O=C(c1ccccc1)c1cc(-c2ccccc2)on1 | 589 | -3.4% (inactive) | -39.7% (inactive) | 118 | -0.313 | -0.603 | 0.519 | -13.3% (inactive) | -0.41 (inactive) | -7.5e-05 (inactive) | 0.00548 (inactive) | inactive | -6.04% (inactive)
5 | CCOC(=O)c1[nH]c2ccc(C)cc2c1N=CN(CC)CC | 681 | -16.8% (inactive) | -97.9% (inactive) | 174 | -1.2 | 1.5 | 0.686 | 3.97% (inactive) | -0.474 (inactive) | -7.5e-05 (inactive) | 0.00485 (inactive) | inactive | -5% (inactive)
6 | CC(C)CCNc1nc2c(cc1C#N)COC(C)(C)C2 | 536 | -6.5% (inactive) | -22.1% (inactive) | 143 | 1.89 | -0.595 | -1.16 | 22.1% (inactive) | -0.426 (inactive) | -5.9e-05 (inactive) | 0.00455 (inactive) | inactive | -19.8% (inactive)
7 | O=C1NC(=O)C(c2cn(-c3ccccc3)nc2-c2ccc(F)cc2)N1 (configuration not stated) | 664 | 1.3% (inactive) | -12.6% (inactive) | 115 | 0.135 | -0.561 | -0.862 | 3.49% (inactive) | -0.46 (inactive) | -5.3e-05 (inactive) | 0.005 (inactive) | inactive | 2.79% (inactive)
8 | COC(=O)COc1ccc(Oc2nc(SC)nc(N(C)C)n2)nn1 | 345 | -16.3% (inactive) | -54.5% (inactive) | 109 | -0.468 | -0.441 | -0.861 | -3.95% (inactive) | -0.461 (inactive) | -8.1e-05 (inactive) | 0.00594 (inactive) | inactive | -8.33% (inactive)
9 | COc1ccc(C2CC(c3ccc(C)cc3)Nc3nc(N)nn32)cc1 (configuration not stated) | 390 | 2.2% (inactive) | -104% (inactive) | 145 | -0.765 | 2.44 | -0.827 | 9.82% (inactive) | -0.447 (inactive) | -7.3e-05 (inactive) | 0.00548 (inactive) | inactive | -10.9% (inactive)
10 | Cc1cc(C)c(C#N)c(OCC(=O)c2ccccc2)n1 | 450 | -5.3% (inactive) | -69% (inactive) | 156 | -0.815 | 1.05 | 0.134 | -3.95% (inactive) | -0.405 (inactive) | -3.4e-05 (inactive) | 0.00481 (inactive) | inactive | -6.74% (inactive)
11 | CCCSc1nnc(NC(=O)Nc2ccc(F)cc2)s1 | 660 | -13.9% (inactive) | -24% (inactive) | 182 | 0.28 | -1.17 | -0.511 | 20.2% (inactive) | -0.488 (inactive) | -6.8e-05 (inactive) | 0.00807 (inactive) | inactive | 6.75% (inactive)
12 | Cc1c(C2CC(=O)N(c3ccccc3)C2=O)[nH]n(-c2ccccc2)c1=O (configuration not stated) | 618 | 4.4% (inactive) | -97.6% (inactive) | 143 | -1.05 | 0.971 | 0.084 | -7.86% (inactive) | -0.488 (inactive) | -5.3e-05 (inactive) | 0.00493 (inactive) | inactive | 6.43% (inactive)
13 | COc1nnnc2c1sc1nc(N3CCOCC3)c3c(c12)CC(C)(C)OC3 | 590 | -3.9% (inactive) | -92.2% (inactive) | 154 | 0.493 | 0.116 | -0.785 | -13.3% (inactive) | -0.482 (inactive) | -0.000107 (inactive) | 0.00514 (inactive) | inactive | -3.82% (inactive)
14 | CCOc1ccc(C2CC(c3ccccc3)Nc3nc(N)nn32)cc1 (configuration not stated) | 364 | -2.2% (inactive) | -80.6% (inactive) | 144 | 1.38 | -1.02 | 0.957 | 11.9% (inactive) | -0.467 (inactive) | -0.000102 (inactive) | 0.00481 (inactive) | inactive | -15.5% (inactive)

From PubChem BioAssay
